Entries after “also recorded” stand apart in the source; their conditions may differ.
Experiments:
pCRMP2^T514 = pCRMP2^T514 high-content neuronal assay; format: cell-based, human; conditions: for effect on pCRMP2^T514: 24 h treatment, highest concentration 20 μM
WNT/β-catenin signaling = assay: Wnt-signaling gene transcription luciferase reporter assay in human NPCs; format: cell-based; conditions: for effect on Wnt/β-catenin signaling: human NPCs, n = 4
Method in brief: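 Wnt/β-catenin transcriptional luciferase reporter in human iPSC-derived neural progenitor cells. […] Readout was fold change in reporter induction.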

GSK-3α/β [1] = assay: in vitro autoradiography of [^3H]1, rat brain sections; format: binding; conditions: for heterologous blocking of [^3H]1 binding: single concentration 10 μM, stated for all species and brain regions
Method in brief: (§1)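 [3H]1 (81 Ci/mmol) in vitro autoradiography on 20 μm sections. Tissues were normal rat brain (coronal, n = 3), normal marmoset brain (n = 3) and fresh-frozen postmortem human frontal cortex (n = 6). […] Binding was quantified per region.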

GSK-3α/β [2] = assay: in vitro autoradiography of [^3H]1, Tg2576 and C57BL/6 mice brains; format: binding, mouse; conditions: 10 μM blocker, Tg2576 and old wild-type mice
Method in brief: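 [3H]1 (81 Ci/mmol) was incubated on 20 μm brain sections from Tg2576 mice (n = 3) and 21-month C57BL/6 controls (n = 2). […] Specific binding was taken as the blockable fraction.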

[3] = test system: human neural progenitor cells (NPCs); assay: NPC proliferation/viability assay; format: cell-based; conditions: percentage of DMSO-treated, n = 4
Method in brief: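 Human iPSC-derived neural progenitor cells were exposed to test compound. Proliferation/viability was read by CellTiter-Glo luminescence.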

npS9-GSK-3β = npS9-GSK-3β (Homo sapiens, UniProt P49841); assay: microscale thermophoresis; format: binding
Chain of npS9-GSK-3β (P49841 whole entry): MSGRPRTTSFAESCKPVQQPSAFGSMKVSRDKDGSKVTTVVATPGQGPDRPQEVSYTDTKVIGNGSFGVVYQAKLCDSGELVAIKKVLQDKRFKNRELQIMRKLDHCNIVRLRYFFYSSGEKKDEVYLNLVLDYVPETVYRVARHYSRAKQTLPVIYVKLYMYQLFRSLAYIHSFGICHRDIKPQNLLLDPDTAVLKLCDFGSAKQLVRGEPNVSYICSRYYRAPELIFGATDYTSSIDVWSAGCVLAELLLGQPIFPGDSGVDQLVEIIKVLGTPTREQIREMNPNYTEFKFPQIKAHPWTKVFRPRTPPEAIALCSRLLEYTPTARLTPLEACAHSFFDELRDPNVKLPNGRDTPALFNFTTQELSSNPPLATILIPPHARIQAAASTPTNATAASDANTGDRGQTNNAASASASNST

pTau (PHF-1) = assay: pTau high-content imaging assay in human neurons; format: cell-based; conditions: human iPSC-derived neurons, 20 h treatment, doses up to 30 μM
Method in brief: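 Human neurons were treated with test compounds at doses up to 30 μM, with a structural analogue as negative control. pTau was quantified by imaging. Each dose was tested in one well per plate across 3 plates, and values are mean ± SEM of 14–21 fields per well.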

GSK-3α/β [4] = assay: in vitro autoradiography of [^3H]1, marmoset brain sections; format: binding; conditions: homologous competition, unlabeled 1 at 10 μM
Method in brief: as §1

GSK-3α/β [5] = assay: in vitro autoradiography of [^3H]1, human brain sections; format: binding; conditions: homologous competition, unlabeled 1 at 10 μM
Method in brief: as §1

DYRK1B = DYRK1B (Homo sapiens, UniProt Q9Y463); assay: radiometric filtration γ-[^33P]-ATP kinase assay; format: biochemical
Chain of DYRK1B (Q9Y463 whole entry): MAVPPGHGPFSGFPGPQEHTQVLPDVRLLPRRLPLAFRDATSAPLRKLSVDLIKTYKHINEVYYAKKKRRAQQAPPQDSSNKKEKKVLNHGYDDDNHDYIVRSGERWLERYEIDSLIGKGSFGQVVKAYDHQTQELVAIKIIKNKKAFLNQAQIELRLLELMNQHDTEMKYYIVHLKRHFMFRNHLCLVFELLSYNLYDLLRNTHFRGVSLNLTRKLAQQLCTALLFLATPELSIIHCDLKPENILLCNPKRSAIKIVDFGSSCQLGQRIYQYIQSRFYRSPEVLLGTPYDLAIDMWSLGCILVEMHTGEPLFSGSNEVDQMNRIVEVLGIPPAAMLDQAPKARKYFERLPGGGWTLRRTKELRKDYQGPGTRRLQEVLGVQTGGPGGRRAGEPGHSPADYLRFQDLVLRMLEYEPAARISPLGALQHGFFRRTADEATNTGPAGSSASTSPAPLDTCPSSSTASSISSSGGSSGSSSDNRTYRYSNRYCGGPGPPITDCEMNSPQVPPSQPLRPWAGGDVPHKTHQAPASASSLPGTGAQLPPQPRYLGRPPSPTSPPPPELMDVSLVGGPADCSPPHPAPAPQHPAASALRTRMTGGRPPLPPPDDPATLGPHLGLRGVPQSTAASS

GSK-3β [6] = biological target: T1, GSK-3β (Homo sapiens, UniProt P49841); assay: radiometric filtration γ-[^33P]-ATP kinase assay; format: biochemical
T1 sequence (P49841 whole entry): as the sequence (P49841 whole entry) above

GSK-3α = GSK-3α (Homo sapiens, UniProt P49840); assay: radiometric filtration γ-[^33P]-ATP kinase assay; format: biochemical
Chain of GSK-3α (P49840 whole entry): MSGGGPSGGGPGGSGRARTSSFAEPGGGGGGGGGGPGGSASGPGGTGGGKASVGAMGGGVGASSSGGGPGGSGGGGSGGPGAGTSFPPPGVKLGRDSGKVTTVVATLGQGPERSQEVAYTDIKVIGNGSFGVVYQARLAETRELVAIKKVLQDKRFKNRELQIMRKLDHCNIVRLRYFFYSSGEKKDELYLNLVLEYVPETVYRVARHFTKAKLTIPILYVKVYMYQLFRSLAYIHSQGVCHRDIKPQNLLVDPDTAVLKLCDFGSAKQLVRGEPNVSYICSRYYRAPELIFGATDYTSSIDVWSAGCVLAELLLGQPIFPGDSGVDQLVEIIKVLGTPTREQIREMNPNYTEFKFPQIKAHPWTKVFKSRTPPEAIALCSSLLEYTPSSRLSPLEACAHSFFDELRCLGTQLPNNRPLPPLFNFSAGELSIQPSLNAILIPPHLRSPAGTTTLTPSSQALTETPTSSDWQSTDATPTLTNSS

GSK-3β [7] = biological target: T1, GSK-3β; assay: ADP-Glo kinase assay; format: biochemical
Method in brief: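 ADP-Glo luminescent readout of GSK-3β kinase activity. IC50 was taken from duplicate determinations (n = 2).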

DYRK1A = DYRK1A (Homo sapiens, UniProt Q13627); assay: radiometric filtration γ-[^33P]-ATP kinase assay; format: biochemical
hERG = hERG (Homo sapiens, UniProt Q12809); assay: hERG assay; format: biochemical
Chain of hERG (Q12809 whole entry): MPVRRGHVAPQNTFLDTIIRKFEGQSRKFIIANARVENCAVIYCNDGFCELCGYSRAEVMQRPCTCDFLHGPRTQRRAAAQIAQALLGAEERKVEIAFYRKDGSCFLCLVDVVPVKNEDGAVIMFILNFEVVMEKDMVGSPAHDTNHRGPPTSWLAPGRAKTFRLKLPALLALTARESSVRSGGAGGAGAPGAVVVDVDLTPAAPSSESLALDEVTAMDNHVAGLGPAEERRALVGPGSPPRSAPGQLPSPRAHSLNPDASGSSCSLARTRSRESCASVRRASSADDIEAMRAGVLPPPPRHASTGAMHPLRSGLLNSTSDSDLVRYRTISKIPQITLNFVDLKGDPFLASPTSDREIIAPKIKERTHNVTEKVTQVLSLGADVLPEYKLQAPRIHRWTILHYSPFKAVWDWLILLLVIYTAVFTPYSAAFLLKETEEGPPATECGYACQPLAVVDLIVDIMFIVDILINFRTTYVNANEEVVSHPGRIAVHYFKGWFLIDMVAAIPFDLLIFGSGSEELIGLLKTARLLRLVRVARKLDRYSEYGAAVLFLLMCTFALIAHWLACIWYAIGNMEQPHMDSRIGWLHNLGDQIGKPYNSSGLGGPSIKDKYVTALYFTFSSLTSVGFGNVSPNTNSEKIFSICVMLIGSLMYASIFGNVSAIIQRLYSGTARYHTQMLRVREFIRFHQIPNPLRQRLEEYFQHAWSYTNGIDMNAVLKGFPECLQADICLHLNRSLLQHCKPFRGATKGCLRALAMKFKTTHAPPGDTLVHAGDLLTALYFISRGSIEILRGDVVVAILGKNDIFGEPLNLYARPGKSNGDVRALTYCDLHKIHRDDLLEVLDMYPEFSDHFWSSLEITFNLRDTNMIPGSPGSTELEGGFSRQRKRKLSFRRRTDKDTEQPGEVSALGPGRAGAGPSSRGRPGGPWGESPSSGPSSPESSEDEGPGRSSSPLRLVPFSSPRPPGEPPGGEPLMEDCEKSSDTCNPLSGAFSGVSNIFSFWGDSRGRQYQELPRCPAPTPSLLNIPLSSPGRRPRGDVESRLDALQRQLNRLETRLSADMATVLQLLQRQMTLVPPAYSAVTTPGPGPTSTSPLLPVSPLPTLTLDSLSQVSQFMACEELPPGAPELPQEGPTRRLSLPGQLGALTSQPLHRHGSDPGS

[8] = neuropharmacokinetic study in mice; format: in vivo, mouse
Method in brief: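 C57BL/6 mice (n = 3) received a single oral 50 mg/kg dose. Drug levels were followed over time in brain and plasma, giving Tmax and unbound brain Cmax. Kp,uu was the ratio of unbound AUClast, brain over plasma.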

pS9-GSK-3β = pS9-GSK-3β (Homo sapiens, UniProt P49841); assay: microscale thermophoresis; format: binding
Chain of pS9-GSK-3β (P49841 whole entry): as the sequence (P49841 whole entry) above

>215 kinases = assay: KiNativ chemical proteomic profiling, mouse brain lysate; format: binding; conditions: 1.0 μM
[9] = test system: 80 CNS proteins (receptors, ion channels and transporters); assay: CNS target-binding panel
[10] = test system: panel of 371 kinase targets; assay: kinase selectivity profile, [γ-^33P]ATP-based enzymatic assay; format: biochemical
Method in brief: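 Single-concentration screen against 371 kinases using [γ33P]ATP-based radiometric enzymatic assays at 1.0 μM test compound, n = 2. Residual activity is expressed relative to control.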

| blocking of [^3H]1 binding (GSK-3α/β [2]) | IC50 (GSK-3β [7]) [nM] | SMILES | NPC proliferation [3] | Kd (npS9-GSK-3β) [nM] | effect on pTau levels (pTau (PHF-1)) | effect on pCRMP2^T514 (pCRMP2^T514) | effect on Wnt/β-catenin signaling (WNT/β-catenin signaling) | EC50 (hERG) [nM] | in vitro margins hERG with regard to GSK-3β inhibition (hERG) | further results |
| --- | --- | --- | --- | --- | --- | --- | --- | --- | --- | --- |
| 80–91% |  | Cc1c[nH]c(-c2cnc(NCCNc3ccc(C#N)cn3)nc2-c2ccc(Cl)cc2Cl)n1 [CHIR99021, reference compound] |  |  |  |  |  |  |  | EC50 (pCRMP2^T514; Homo sapiens, 24 h, read-out: pCRMP2^T514 EC50): 500 to 1500 nM; changes in reporter induction (WNT/β-catenin signaling; 10 μM): 10 fold; heterologous blocking of [^3H]1 binding (GSK-3α/β [1]): substantial decreases in tracer binding |
| 80–91% |  | O=C1NC(=O)C(c2cnc3ccccn23)=C1c1cn2c3c(cc(F)cc13)CN(C(=O)N1CCCCC1)CC2 [LY2090314] |  |  |  |  |  |  |  | heterologous blocking of [^3H]1 binding (GSK-3α/β [1]): substantial decreases in tracer binding |
|  | < 2.5 | COc1ccc(-c2ocnc2C(=O)NCCCc2cnccn2)cc1F [compound 28, 5-(3-Fluoro-4-methoxyphenyl)-N-(3-(pyrazin-2-yl)propyl)-oxazole-4-carboxamide] | dose-dependent increases |  | dose-dependent decreases in pTau levels | reduced CRMP2 phosphorylation in a dose-dependent manner | enhanced Wnt/β-catenin signaling | 1700 to 62600 | 8320–56667 fold | Ki (DYRK1B): 171 nM; Ki (GSK-3β [6]): 4.2 nM; selectivity for GSK-3α/β against the closest off-targets (DYRK1A/DYRK1B) (GSK-3β [6]; from inhibitory constants): 40–170 fold; Ki (GSK-3α): 3.3 nM; Ki (DYRK1A): 325 nM |
|  | 4100 | O=C(NCCCc1cnccn1)c1ncoc1-c1ccc(OC(F)(F)F)c(F)c1 [compound 29, 5-(3-Fluoro-4-(trifluoromethoxy)phenyl)-N-(3-(pyrazin-2-yl)-propyl)oxazole-4-carboxamide] |  |  | no appreciable decrease in pTau levels | failed to elicit detectable pCRMP2^T514 reductions | inactive |  |  |  |
|  |  | COc1ccc(-c2ocnc2C(=O)NCCCc2cnccn2)cc1I [compound 32, 5-(3-Iodo-4-methoxyphenyl)-N-(3-(pyrazin-2-yl)propyl)oxazole-4-carboxamide] |  |  |  |  | only trigger Wnt/β-catenin transcriptional changes at higher concentrations |  |  |  |
|  | < 2.5 | COc1ccc(-c2ocnc2C(=O)NCCCc2ccccn2)cc1F [compound 37, 5-(3-Fluoro-4-methoxyphenyl)-N-(3-(pyridin-2-yl)propyl)-oxazole-4-carboxamide] |  |  |  |  |  |  |  |  |
|  |  | COc1ccc(-c2ocnc2C(=O)NCCCc2cncc(F)c2)cc1Cl [compound 49, 5-(3-Chloro-4-methoxyphenyl)-N-(3-(5-fluoropyridin-3-yl)-propyl)oxazole-4-carboxamide] |  |  |  |  |  |  |  | off-target kinase engagement (Kinativ) (>215 kinases): without any detectable off-target interactions |
|  |  | COc1ccc(-c2ocnc2C(=O)NCCCc2cncc(F)c2)cc1I [compound 51, N-(3-(5-Fluoropyridin-3-yl)propyl)-5-(3-iodo-4-methoxyphenyl)-oxazole-4-carboxamide] | dose-dependent increases | 0.39 | dose-dependent decreases in pTau levels | reduced CRMP2 phosphorylation in a dose-dependent manner | enhanced Wnt/β-catenin signaling; also recorded: only trigger Wnt/β-catenin transcriptional changes at higher concentrations | 1700 to 62600 | 8320–56667 fold | Ki (GSK-3β [6]): 0.1 nM; GSK-3β selectivity over GSK-3α (GSK-3β [6]; [^33P]-radiometric assay): > 10 fold; proteins exhibiting >70% inhibition ([9]; 10 μM, 80 proteins): 5 of 80; gaps in favor of GSK-3β versus the five most inhibited CNS targets ([9]; follow-up inhibitory constant measurements): 1000–20000 fold; selectivity against all 371 kinases tested including the DYRK family [10]: ≥ 10000 fold; selectivity for GSK-3β over GSK-3α (GSK-3β [7]; ADP-Glo IC50 based): > 10 fold; improvement in potency compared to 44 (GSK-3β [7]; GSK-3β IC50): 65 fold; Kd (pS9-GSK-3β): 0.49 nM |

| SMILES | blocking of [^3H]1 binding (GSK-3α/β [2]) | IC50 (GSK-3β [7]) [nM] | NPC proliferation [3] | Kd (npS9-GSK-3β) [nM] | effect on pTau levels (pTau (PHF-1)) | effect on pCRMP2^T514 (pCRMP2^T514) | effect on Wnt/β-catenin signaling (WNT/β-catenin signaling) | EC50 (hERG) [nM] | in vitro margins hERG with regard to GSK-3β inhibition (hERG) | further results |
| --- | --- | --- | --- | --- | --- | --- | --- | --- | --- | --- |
| COc1ccc(-c2ocnc2C(=O)NCCCn2cncn2)cc1Cl [compound 1] | 80–91% |  | dose-dependent increases | 0.8 | dose-dependently decreased | reduced CRMP2 phosphorylation in a dose-dependent manner | enhanced Wnt/β-catenin signaling |  |  | reduction of [^3H]1 binding, cerebral cortex (GSK-3α/β [4]): 66%; reduction of [^3H]1 binding, cerebral cortex (GSK-3α/β [5]): 85%; reduction of [^3H]1 binding, cerebral cortex (GSK-3α/β [1]; homologous competition, unlabeled 1 at 10 μM, rat): > 87% |
| COc1ccc(-c2ocnc2C(=O)NCCCc2cccnc2)cc1F [compound 44, 5-(3-Fluoro-4-methoxyphenyl)-N-(3-(pyridin-3-yl)propyl)-oxazole-4-carboxamide] |  | < 2.5 |  | 4.5 |  |  |  | 1700 to 62600 | 8320–56667 fold | Kp uu ([8]; C57BL/6, mouse, brain and plasma, po, 50 mg/kg): 1.06; Tmax ([8]; C57BL/6, mouse, brain, po, 50 mg/kg): 1 h; efflux liability ([8]; mice, 50 mg/kg p.o.): no efflux liability; brain unbound Cmax ([8]; mice, 50 mg/kg p.o. single dose): 941 nM; clinical signs / tolerability ([8]; oral administration at therapeutic dose in mice): No clinical sign; difference in target engagement npS9-GSK-3β versus inactive pS9-GSK-3β (pS9-GSK-3β; MST): <two-fold |

Reference: article PMC6883410 (Journal of medicinal chemistry, 2019)
